Compound activity deposited in PubChem BioAssay by several laboratories.
SR-BI DiI-HDL act: enhances SR-BI lipid uptake from DiI-HDL. activation, % at 12.5 µM. 0.096% of 320,000 active. CHO ldlA[mSR-BI] cells, DiI-HDL uptake fluorescence, 3 h; 100 = double the neutral-control signal. AID 504775;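 active means mean replicate activation of at least 60% and every replicate at or above 60%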;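 further: 0% = median plate neutral-control signal and 100% = twice that signal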
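system = CHO ldlA[mSR-BI] cells, LDL receptor-null, SR-BI overexpressing | medium = Ham's F12 with 0.5% BSA, HEPES 25 mM, pH 7.4 | probe or stimulus = DiI-HDL 10 µg/mL | compound dosing = single-point compound dose | incubation = compound exposure 3 h, 37 °C | technique = DiI fluorescence, bottom read | read-out = cell-associated DiI fluorescence as measure of HDL uptake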
DNA FID counter: fluorescent intercalator displacement, NS3 helicase counter-screen | 0.17% of 290,000 active | inhibition, % at 7.9 µM | DNA fluorescent intercalator displacement, fluorescence; in the data active means inhibition above about 37%;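 further: 0% = vehicle and 100% = reference compound; higher means more ethidium bromide displaced from hairpin DNA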
SR-BI HDL uptake: inhibitors of mouse SR-BI mediated HDL lipid uptake. Q61009. ldlA[mSR-BI] CHO cells, DiI-HDL uptake fluorescence, 3 h. inhibition, % at 12.5 µM. 0.96% of 320,000 active;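 active means mean replicate inhibition of at least 70% and a set share of replicates each scoring 70 or more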;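 further: 0% = median of neutral control wells and 100% = median of positive control wells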
TMEM16A inh: mouse TMEM16A channel inhibition, primary screen. Q8BHY3. HEK293 TMEM16A/YFP iodide influx fluorescence, ionomycin. normalized B-score (activity score, 25-100; higher = stronger inhibition) at 10 µM. 1.2% of 310,000 active. AID 588511;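 active means ratio plate-corrected score three or more library SD toward inhibition, starting fluorescence score within five deviations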;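 further: score derived from kinetic fluorescence span divided by baseline fluorescence per well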
Kir21 inh: blocks the mouse Kir2.1 inward-rectifier potassium channel. HEK293-Kir2.1, FluxOR thallium flux fluorescence; active compounds read low. 0.85% of 310,000 active. B-score at 10 µM;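 active means fluorescence ratio B-score at or below minus 3 SD of library scores, with starting-brightness B-score within 2 SD, cut at about -4.2 in these data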;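 further: channel flux triggered by added potassium and thallium sulfate stimulus; B-score of peak minus minimum fluorescence over baseline after thallium stimulus; more negative B-score means stronger Kir2.1 block with less thallium influx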
TMEM16A act: activators or potentiators of mouse TMEM16A chloride channel | 0.3% of 340,000 active | B-score at 10 µM | HEK293 TMEM16A/YFP-H148Q/I152L, iodide quench fluorescence; active compounds read low | Q8BHY3;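 active means fluorescence-ratio B-score plate-corrected deviation score at least 3 library SD below zero, with starting fluorescence score within 5 deviations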;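 further: channel opened by trigger with iodide after compound preincubation; score built on the fluorescence ratio of max minus min over baseline; more negative score means more quench and so TMEM16A activation or potentiation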
* hit, by the source's call; i = inactive; / = no result given. In the library only some 3% were active in any assay of this set; here they are far more common.

SMILES	SR-BI DiI-HDL act	DNA FID counter	SR-BI HDL uptake	TMEM16A inh	Kir21 inh	TMEM16A act
O=C(N/N=C/c1c(O)ccc2ccccc12)c1cccnc1	-50.7	-9.8	50.7	i	-0.55	i
Cc1ccc(C(=O)N/N=C/c2c(O)ccc3ccccc23)cn1	-92.9	-28.9	92.9*	i	-0.23	i
O=C(N/N=C/c1ccc(OC(F)F)cc1OC(F)F)c1cccc(S(=O)(=O)N2CCOCC2)c1	-82.8	-3.0	82.8*	i	0.55	i
O=C(c1ccccc1)N1CCN(Cc2ccc3c(c2)OCO3)CC1	3.5	-11.0	-3.5	i	-1.28	/
CC(C)c1ccc(-n2c(-c3ccccc3)c[n+]3c2CCc2ccccc2-3)cc1	-1.6	26.2	1.6	/	-13.7*	i
CCOc1ccc(C(O)(c2ccccc2)C(CN2CCCC2)c2ccccc2)cc1 (configuration not stated)	10.6	7.0	-10.6	i	-2.17	i
COc1ccc(N(C)C(=O)c2cc3c(s2)-c2ccccc2OC3)c(OC)c1	-11.8	-34.0	11.8	i	-0.88	i
Nc1cc(=O)[nH]c(SCc2cccc3ccccc23)n1	-5.4	-7.7	5.4	i	-0.82	i
Cc1cc(C(=O)Nc2sc3c(c2C#N)CCCCC3)cs1	-78.8	-3.4	78.8*	i	-0.39	i
Cc1ccccc1NC(=O)c1ccc2nc(N3CCOCC3)sc2c1	-10.4	-34.3	10.4	i	-0.46	i
COc1ccccc1C(=O)NCCNc1nc2cc(C)cc(C)c2cc1C#N	-110.1	1.3	110.1*	i	0.11	i
Cc1ccc(SCc2c(C#N)c3ccccc3n2C)cc1	-19.2	-5.4	19.2	25*	-6.57*	i
Cc1nc2ccccc2c2oc(C(=O)NCC3COc4ccccc4O3)cc12 (configuration not stated)	8.6	-9.0	-8.6	25*	-0.97	i
Oc1cccc(Nc2nc(-c3ccccc3)nc3ccccc23)c1	-72.1	11.3	72.1*	i	1.03	i
NS(=O)(=O)c1ccc(NC(=S)NC(=O)C2CCCCC2)cc1	-6.2	-11.4	6.2	i	0.22	-4.73*
N=c1n(Cc2ccccc2)c2ccccc2n1CC(O)COc1ccccc1 (configuration not stated)	-3.1	32.1	3.1	i	-7.14*	i
CCN(c1ccccc1)S(=O)(=O)c1ccc(OC)c(NC(=O)Cn2cnc3c2c(=O)n(C)c(=O)n3C)c1	7.9	-19.1	-7.9	i	-0.33	i
Cc1[nH]n(-c2ccccc2)c(=O)c1C(=O)Nc1ccccc1	-7.3	-3.2	7.3	i	-2.99	i
Cc1ccc(CNC(=O)C(=O)NCC2OCCN2S(=O)(=O)c2ccc(Br)cc2)cc1 (configuration not stated)	-9.1	-39.1	9.1	i	-0.25	i
COc1cccc(NC(=O)CN(C)C(=O)c2cc3ccccc3cc2OC)c1	-40.1	/	40.1	/	/	-34.1*
Cc1ccc(NS(=O)(=O)c2cccc(C(=O)N/N=C/c3c(C)nn(-c4ccccc4)c3N3CCCC3)c2)c(C)c1	-74.2	-15.6	74.2*	i	-1.39	i
CCOc1ccccc1C=NNC(=O)C(=O)NN=Cc1ccccc1OCC	-24.8	/	24.8	/	/	i
C#CCOCCOCCOCCNc1nc(N2CCN(C(=O)CCCCCCCCCCNC(=O)[C@@H](CCC(=O)O)n3cc(CCCCCN)nn3)CC2)nc(N2CCN(C(=O)CCCCCCCCCCNC(=O)[C@H](CO)n3cc(CCCCCN)nn3)CC2)n1	30.2	/	-30.2	i	/	i
O=[N+]([O-])c1cccc(-c2cc(-c3cc(Br)ccc3O)[nH]n2)c1	-86.1	8.8	86.1*	i	0.23	i
O=[N+]([O-])c1cccc(NC(=S)Nc2nc(-c3ccccc3Cl)cs2)c1	-84.4	8.7	84.4*	i	0.34	i
CCOC(=O)c1cnc(SCC(=O)Nc2ccc(N3CCOCC3)c(Cl)c2)nc1N	21.8	-4.4	-21.9	i	0.09	i
COc1ccc(CCN2CCCC(CN(C)Cc3cc(OC)ccc3OC)C2)cc1 (configuration not stated)	9.5	11.5	-9.5	i	-1.89	i
O=C(Oc1ccc(C(=S)N2CCOCC2)cc1Br)c1ccccc1F	14.5	-12.6	-14.5	i	-6.26*	i
Cc1ccc(S(=O)c2snnc2C)cc1 (configuration not stated)	9.1	-6.0	-9.1	i	-2.16	i
